# Results of several laboratories.
# Lines come from different studies, so protocols differ.
# Target: Cyclin-dependent kinase 15 (CDK15, Homo sapiens, UniProt Q96Q40)
SMILES,assay,setting,remaining binding
O=C(O)c1cc(-c2ccc(C3CCNCC3)cc2)c2ccc(-c3ccc(C(F)(F)F)cc3)cc2c1,"cell-free assay, competition with immobilised ligand",1 µM,96%
O=C(NCC1CCOCC1)c1n[nH]cc1NC(=O)c1c(F)cccc1F,"binding, competition with immobilised ligand",1 µM,82%
C[C@@H]1CN(c2cc(-c3nn(C)c4ccc(OC5(C)CC5)cc34)ncn2)C[C@H](C)O1,"cell-free assay, competition with immobilised ligand",1 µM,84%
COc1cnc(Nc2cccc(S(N)(=O)=O)c2)nc1N1CCN(c2ccccc2)C(=O)C1,"binding, competition with immobilised ligand",1 µM,100%
FC(F)(F)Oc1cccc(-c2cnc3ccc(-c4ccncc4)nn23)c1,"cell-free assay, competition with immobilised ligand",5 µM,63%
COc1ccnn2ncc(-c3ccnc(N(C)C)n3)c12,binding,1 µM,41%
Cc1nc(Cc2cccc(C(F)(F)F)c2)sc1-c1ccc(C(N)=O)nc1,"cell-free assay, competition with immobilised ligand",1 µM,86%
F[C@@H]1CCN(c2nccc(-c3cnn4ncccc34)n2)C1,binding,1 µM,100%
COc1cnc(Nc2cccc(S(N)(=O)=O)c2)nc1N1CCN(c2ccccc2)CC1,"binding, competition with immobilised ligand",1 µM,93%
C=CC(=O)N1CCC(C(=O)NCC(=O)N2CCN(c3nc(-c4cnc(N)nc4C(F)F)nc(N4CCOCC4)n3)CC2)CC1,"binding, competition with immobilised ligand",1 µM,100%
CN(c1nccc(-c2cnn3ncccc23)n1)C1CC1,binding,1 µM,100%
COc1cccc(CNC(=O)c2nc3scc(COCc4ccc(C(=O)O)cc4)c3c(=O)[nH]2)c1,"cell-free assay, competition with immobilised ligand",1 µM,97.6%
c1cnn2ncc(-c3ccnc(N4CCC45COC5)n3)c2c1,binding,1 µM,85%
Cc1cnc(Nc2ccc(C(=O)N3CCC(N4CCCC4)CC3)cc2)nc1-c1cc2ccccc2s1,"binding, competition with immobilised ligand",1 µM,99%
C[C@H]1CCN(c2nccc(-c3cnn4ncccc34)n2)C1,binding,1 µM,56%
CCc1ccccc1C(=O)Nc1n[nH]c2c(C)c(F)c(C3C(C#N)=C(C)N(C)C(C)=C3C#N)cc12,"cell-free assay, competition with immobilised ligand",1 µM,95%
O=C(NCCCN1CCOCC1)c1ccc(Nc2ncc(Cl)c(-c3ccc(Cl)s3)n2)cc1,"binding, competition with immobilised ligand",1 µM,89%
CCS(=O)(=O)c1cc2cc(C[C@@](O)(CC(C)(C)c3ccc(F)cc3C(N)=O)C(F)(F)F)[nH]c2cn1,"cell-free assay, competition with immobilised ligand",1 µM,59%
N[C@H]1CCN(c2nccc(-c3cnn4ncccc34)n2)C1,binding,1 µM,100%
Cc1nc(N2CC[C@@H](O)C2)ncc1-c1cc(C(F)(F)F)cc2[nH]ncc12,"binding, competition with immobilised ligand",1 µM,81%
O=C(c1ccc(Nc2nccc(-c3cc4ccccc4s3)n2)cc1)N1CCC(N2CCCC2)CC1,"binding, competition with immobilised ligand",1 µM,100%
CCN1CCN(Cc2ccc(C(=O)Nc3ccc(C)c(Oc4ccc5c(c4)CC(=O)N5)c3)cc2C(F)(F)F)CC1,"binding, competition with immobilised ligand",1 µM,100%
